Reference: ChEMBL document CHEMBL4689842, “EUbOPEN Chemogenomics Library wave 1” (2021)
Values joined by “and” are separate entries in the source; they are usually repeats but may differ in a detail not shown here. Equal values may be shown once.

What was measured:
Assay type in all cases: toxicity, cell-based
HEK-293T [1] = test: Incucyte cell viability with HEK293T; settings: human, 10 µM, compound concentration 10 uM; further: filed as whole numbers so only -1 and 0 and 1 occur
Fibroblast = test: Multiplex assay against human fibroblast; settings: 1 µM, compound concentration 1 uM
Procedure, shortened: (§1)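 At seeding, live cells were stained with Hoechst33342, BioTracker Green Microtubule Cytoskeleton Dye, MitoTracker Red and Annexin V Alexa Fluor 680. After compound addition they were imaged on a CQ1 microscope at 37°C and 5% CO2, and CellPathfinder machine-learning gating sorted them into Hoechst high-intensity objects or normal cells, with normal cells further split into healthy, pyknosed or fragmented nuclei and pyknosed cells into mitotic or apoptotic. Tubulin, mitochondrial-mass and membrane-permeability phenotypes are given as per cents of cells with healthy nuclei.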

HEK-293T [2] = test: Multiplex assay against HEK293T; settings: human, 1 µM, compound concentration 1 uM; procedure, shortened: as §1;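 on Population Tubulin-Different-Phenotype (%): share of the cells with healthy nuclei that show this phenotype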

SMILES: CC[C@@H]1C(=O)N(C)c2cnc(Nc3ccc(C(=O)N[C@H]4CC[C@H](N5CCN(CC6CC6)CC5)CC4)cc3OC)nc2N1C(C)C [VOLASERTIB]
- Growth Rate (HEK-293T [1]; 0 h, replicate number 1, timepoint 0 hours): 0
- Growth Rate (HEK-293T [1]; 6 h, replicate number 1, timepoint 6 hours): 0
- Growth Rate (HEK-293T [1]; 12 h, replicate number 1, timepoint 12 hours): 0
- Growth Rate (HEK-293T [1]; 18 h, replicate number 1, timepoint 18 hours): 0
- Growth Rate (HEK-293T [1]; 24 h, replicate number 1, timepoint 24 hours): 0
- Population Apoptotic (%) (Fibroblast; 12 h, replicate 1): 76% and 71%
- Population Fragmented Nuclei (%) (Fibroblast; 12 h, replicate 1): 43% and 28%
- Population Healthy Nuclei (%) (Fibroblast; 12 h, replicate 1): 42% and 54%
- Population Hoechst High Intensity Objects (%) (Fibroblast; 12 h, replicate 1): 14% and 22%
- Population Membrane Permeable-Phenotype (%) (Fibroblast; 12 h, replicate 1): 9% and 7%
- Population Mitochondria Different-Phenotype (%) (Fibroblast; 12 h, replicate 1): 6% and 11%
- Population Mitotic Cells (%) (Fibroblast; 12 h, replicate 1): 24% and 28%
- Population Normal (%) (Fibroblast; 12 h, replicate 1): 85% and 77%
- Population Pyknosed Nuclei (%) (Fibroblast; 12 h, replicate 1): 13% and 16%
- Total Cell Count (Fibroblast; 12 h, replicate 1): 213 and 342
- Population Apoptotic (%) (Fibroblast; 12 h, replicate 2): 53% and 50%
- Population Fragmented Nuclei (%) (Fibroblast; 12 h, replicate 2): 48% and 67%
- Population Healthy Nuclei (%) (Fibroblast; 12 h, replicate 2): 32% and 24%
- Population Hoechst High Intensity Objects (%) (Fibroblast; 12 h, replicate 2): 36% and 43%
- Population Membrane Permeable-Phenotype (%) (Fibroblast; 12 h, replicate 2): 17% and 16%
- Population Mitochondria Different-Phenotype (%) (Fibroblast; 12 h, replicate 2): 26% and 33%
- Population Mitotic Cells (%) (Fibroblast; 12 h, replicate 2): 46% and 50%
- Population Normal (%) (Fibroblast; 12 h, replicate 2): 63% and 56%
- Population Pyknosed Nuclei (%) (Fibroblast; 12 h, replicate 2): 18% and 8%
- Population Tubulin-Different-Phenotype (%) (Fibroblast; 12 h, replicate 2): 78% and 58%
- Total Cell Count (Fibroblast; 12 h, replicate 2): 111 and 87
- Population Apoptotic (%) (Fibroblast; 24 h, replicate 1): 84% and 80%
- Population Fragmented Nuclei (%) (Fibroblast; 24 h, replicate 1): 23% and 37%
- Population Healthy Nuclei (%) (Fibroblast; 24 h, replicate 1): 52% and 50%
- Population Hoechst High Intensity Objects (%) (Fibroblast; 24 h, replicate 1): 31% and 16%
- Population Membrane Permeable-Phenotype (%) (Fibroblast; 24 h, replicate 1): 7%
- Population Mitotic Cells (%) (Fibroblast; 24 h, replicate 1): 15% and 19%
- Population Normal (%) (Fibroblast; 24 h, replicate 1): 68% and 83%
- Population Pyknosed Nuclei (%) (Fibroblast; 24 h, replicate 1): 24% and 11%
- Total Cell Count (Fibroblast; 24 h, replicate 1): 319 and 221
- Population Apoptotic (%) (Fibroblast; 24 h, replicate 2): 100% and 64%
- Population Fragmented Nuclei (%) (Fibroblast; 24 h, replicate 2): 62% and 44%
- Population Healthy Nuclei (%) (Fibroblast; 24 h, replicate 2): 36% and 33%
- Population Hoechst High Intensity Objects (%) (Fibroblast; 24 h, replicate 2): 38%
- Population Membrane Permeable-Phenotype (%) (Fibroblast; 24 h, replicate 2): 5% and 13%
- Population Mitochondria Different-Phenotype (%) (Fibroblast; 24 h, replicate 2): 22% and 45%
- Population Normal (%) (Fibroblast; 24 h, replicate 2): 61%
- Population Tubulin-Different-Phenotype (%) (Fibroblast; 24 h, replicate 2): 27% and 72%
- Total Cell Count (Fibroblast; 24 h, replicate 2): 81 and 106
- Population Apoptotic (%) (HEK-293T [2]; 12 h, replicate 1): 44% and 18%
- Population Fragmented Nuclei (%) (HEK-293T [2]; 12 h, replicate 1): 29% and 10%
- Population Healthy Nuclei (%) (HEK-293T [2]; 12 h, replicate 1): 31% and 58%
- Population Hoechst High Intensity Objects (%) (HEK-293T [2]; 12 h, replicate 1): 18% and 13%
- Population Membrane Permeable-Phenotype (%) (HEK-293T [2]; 12 h, replicate 1): 15% and 21%
- Population Mitotic Cells (%) (HEK-293T [2]; 12 h, replicate 1): 55% and 81%
- Population Normal (%) (HEK-293T [2]; 12 h, replicate 1): 81% and 86%
- Population Pyknosed Nuclei (%) (HEK-293T [2]; 12 h, replicate 1): 38% and 30%
- Population Tubulin-Different-Phenotype (%) (HEK-293T [2]; 12 h, replicate 1): 77% and 61%
- Total Cell Count (HEK-293T [2]; 12 h, replicate 1): 539 and 544
- Population Fragmented Nuclei (%) (HEK-293T [2]; 12 h, replicate 2): 3%
- Population Healthy Nuclei (%) (HEK-293T [2]; 12 h, replicate 2): 76%
- Population Hoechst High Intensity Objects (%) (HEK-293T [2]; 12 h, replicate 2): 2% and 5%
- Population Membrane Permeable-Phenotype (%) (HEK-293T [2]; 12 h, replicate 2): 18% and 12%
- Population Mitochondria Different-Phenotype (%) (HEK-293T [2]; 12 h, replicate 2): 31% and 62%
- Population Mitotic Cells (%) (HEK-293T [2]; 12 h, replicate 2): 93% and 80%
- Population Normal (%) (HEK-293T [2]; 12 h, replicate 2): 97% and 94%
- Population Pyknosed Nuclei (%) (HEK-293T [2]; 12 h, replicate 2): 19%
- Population Tubulin-Different-Phenotype (%) (HEK-293T [2]; 12 h, replicate 2): 87% and 96%
- Total Cell Count (HEK-293T [2]; 12 h, replicate 2): 982 and 1003
- Population Healthy Nuclei (%) (HEK-293T [2]; 24 h, replicate 1): 30% and 54%
- Population Hoechst High Intensity Objects (%) (HEK-293T [2]; 24 h, replicate 1): 21% and 9%
- Population Membrane Permeable-Phenotype (%) (HEK-293T [2]; 24 h, replicate 1): 9% and 11%
- Population Mitotic Cells (%) (HEK-293T [2]; 24 h, replicate 1): 53% and 84%
